Source: ChEMBL document CHEMBL1772939, “Ferruginenes A-C from Rhododendron ferrugineum and their cytotoxic evaluation” (J Nat Prod, 2011)
Activity calls are given as the source filed them. The calls are words filed in the database; no cut-off is given here.

Legend:
[1] = target: Cannabinoid receptor 1 (Homo sapiens) (UniProt P21554); assay: Binding affinity to CB1 receptor at 20 uM by radioligand displacement assay
[2] = Cytotoxicity against human HeLaS3 cells assessed as cell viability after 24 hrs by tryptan blue staining-based cell counting; format: functional; settings: HeLa S3, 24 h
How it was run: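 HeLa-S3 cervix carcinoma cells (ATCC) grown in RPMI 1640 with 10% heat-inactivated FBS, 1% L-glutamine, 1% penicillin/streptomycin at 37 C, 5% CO2. Plated at 0.1 × 10^6 cells/mL for 24 h, then treated 24 h with compounds or 0.3% DMSO. Cells trypsinized, stained with 0.4% trypan blue, counted on a viability analyzer; IC50 from three independent experiments.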

MCF7 = assay: Cytotoxicity against human MCF7 cells assessed as cell viability after 24 hrs by tryptan blue staining-based cell counting; format: functional; settings: MCF7, 24 h
How it was run: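 MCF-7 breast adenocarcinoma cells (ATCC) in DMEM with 10% heat-inactivated FBS, 1% L-glutamine, 1% penicillin/streptomycin, 37 C, 5% CO2. Cultured at 0.2 × 10^6 cells/mL for 48 h before 24 h exposure to compounds or 0.3% DMSO. Trypsinized cells stained with 0.4% trypan blue and counted on a viability analyzer; IC50 from three independent experiments.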

HEK293 = assay: Cytotoxicity against human HEK293 cells assessed as cell viability after 24 hrs by tryptan blue staining-based cell counting; settings: HEK293, 24 h
How it was run: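 HEK293 cells from ATCC, kept in DMEM with 10% heat-inactivated FBS, 1% L-glutamine, 1% penicillin/streptomycin, 37 C, 5% CO2. Seeded at 0.1 × 10^6 cells/mL in 24-well plates, grown 24 h, then exposed to compounds or 0.3% DMSO solvent for 24 h. Trypsinized cells stained with 0.4% trypan blue and counted by viability analyzer; IC50 from three independent experiments.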

[3] = target: Transient receptor potential cation channel subfamily V member 1 (Homo sapiens) (UniProt Q8NER1); assay: Binding affinity to TRPV1 receptor at 20 uM by radioligand displacement assay
[4] = target: T1, 5-hydroxytryptamine receptor 1A (Homo sapiens) (UniProt P08908); assay: Binding affinity to 5HT1A receptor at 20 uM by radioligand displacement assay
T1 sequence (whole entry): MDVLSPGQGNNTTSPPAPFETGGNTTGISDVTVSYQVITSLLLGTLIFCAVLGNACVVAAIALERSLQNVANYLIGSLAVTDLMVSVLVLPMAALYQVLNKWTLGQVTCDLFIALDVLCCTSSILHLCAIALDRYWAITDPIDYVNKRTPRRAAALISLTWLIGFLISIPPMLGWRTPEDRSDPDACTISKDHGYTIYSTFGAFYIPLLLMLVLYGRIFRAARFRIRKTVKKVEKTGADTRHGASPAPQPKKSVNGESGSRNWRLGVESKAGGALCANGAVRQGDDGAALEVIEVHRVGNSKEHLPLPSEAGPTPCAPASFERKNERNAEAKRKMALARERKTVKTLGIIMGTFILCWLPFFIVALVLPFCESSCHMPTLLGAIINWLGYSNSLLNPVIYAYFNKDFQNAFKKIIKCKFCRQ

HL-60 = assay: Cytotoxicity against human HL60 cells assessed as cell viability after 24 hrs by tryptan blue staining-based cell counting; format: functional; settings: HL-60, 24 h
How it was run: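 HL-60 promyelocytic leukemia cells (ATCC) kept in RPMI 1640 with 10% heat-inactivated FBS, 1% L-glutamine, 1% penicillin/streptomycin, 37 C, 5% CO2. Seeded at 0.1 × 10^6 cells/mL, grown 24 h, then exposed 24 h to compounds or 0.3% DMSO solvent. Suspension cells stained with 0.4% trypan blue and counted on a viability analyzer; IC50 from three independent experiments.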

[5] = target: Cannabinoid receptor 2 (Homo sapiens) (UniProt P34972); assay: Binding affinity to CB2 receptor at 20 uM by radioligand displacement assay
Sequence of Cannabinoid receptor 2 (Homo sapiens) (P34972 whole entry): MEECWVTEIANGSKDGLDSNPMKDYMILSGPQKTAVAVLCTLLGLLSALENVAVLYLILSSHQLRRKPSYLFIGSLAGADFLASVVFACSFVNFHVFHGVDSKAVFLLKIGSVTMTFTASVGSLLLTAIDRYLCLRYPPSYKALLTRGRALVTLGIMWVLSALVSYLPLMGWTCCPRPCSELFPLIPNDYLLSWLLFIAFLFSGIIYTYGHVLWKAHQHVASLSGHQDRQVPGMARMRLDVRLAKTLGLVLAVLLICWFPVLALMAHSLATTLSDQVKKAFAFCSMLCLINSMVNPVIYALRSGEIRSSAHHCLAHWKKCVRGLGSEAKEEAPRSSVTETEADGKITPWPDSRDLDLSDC

Sequence of Cannabinoid receptor 1 (Homo sapiens) (P21554 whole entry): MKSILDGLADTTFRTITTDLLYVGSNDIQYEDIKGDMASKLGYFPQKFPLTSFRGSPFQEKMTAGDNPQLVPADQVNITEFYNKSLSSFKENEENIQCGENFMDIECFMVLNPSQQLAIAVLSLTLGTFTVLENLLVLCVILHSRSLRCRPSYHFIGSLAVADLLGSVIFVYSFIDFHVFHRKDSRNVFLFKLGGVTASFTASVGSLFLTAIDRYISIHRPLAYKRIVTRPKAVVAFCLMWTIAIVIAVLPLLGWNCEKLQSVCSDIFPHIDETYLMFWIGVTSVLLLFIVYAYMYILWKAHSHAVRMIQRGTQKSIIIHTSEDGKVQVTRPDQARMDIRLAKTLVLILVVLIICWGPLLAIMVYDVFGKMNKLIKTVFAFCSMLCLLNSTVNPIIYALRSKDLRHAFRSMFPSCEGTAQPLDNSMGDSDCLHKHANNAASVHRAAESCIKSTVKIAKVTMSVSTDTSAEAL
Sequence of Transient receptor potential cation channel subfamily V member 1 (Homo sapiens) (Q8NER1 whole entry): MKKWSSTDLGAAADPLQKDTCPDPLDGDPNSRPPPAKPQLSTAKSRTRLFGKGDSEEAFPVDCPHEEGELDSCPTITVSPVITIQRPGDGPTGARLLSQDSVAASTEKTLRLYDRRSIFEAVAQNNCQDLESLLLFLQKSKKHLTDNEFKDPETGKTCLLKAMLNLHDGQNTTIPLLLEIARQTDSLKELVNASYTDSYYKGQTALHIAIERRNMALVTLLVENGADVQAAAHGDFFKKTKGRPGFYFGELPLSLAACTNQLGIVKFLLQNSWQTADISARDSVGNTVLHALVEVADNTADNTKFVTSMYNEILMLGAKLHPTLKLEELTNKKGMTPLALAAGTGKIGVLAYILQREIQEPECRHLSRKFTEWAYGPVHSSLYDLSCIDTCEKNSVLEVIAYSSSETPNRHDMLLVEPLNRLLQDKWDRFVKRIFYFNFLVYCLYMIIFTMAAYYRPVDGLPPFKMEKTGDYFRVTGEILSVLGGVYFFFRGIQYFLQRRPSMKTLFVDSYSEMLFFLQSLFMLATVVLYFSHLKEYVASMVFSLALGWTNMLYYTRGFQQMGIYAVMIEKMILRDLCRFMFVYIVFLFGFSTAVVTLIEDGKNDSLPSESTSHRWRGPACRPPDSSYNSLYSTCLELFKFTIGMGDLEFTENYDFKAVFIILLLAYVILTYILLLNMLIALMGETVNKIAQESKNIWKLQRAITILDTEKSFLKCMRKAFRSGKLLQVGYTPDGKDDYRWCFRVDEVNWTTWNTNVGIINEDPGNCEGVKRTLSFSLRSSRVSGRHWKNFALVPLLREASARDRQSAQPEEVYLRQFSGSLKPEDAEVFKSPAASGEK

Compound	Activity [1]	IC50 [2] [µM]	IC50 (MCF7) [µM]	IC50 (HEK293) [µM]	Activity [3]	Activity [4]	IC50 (HL-60) [µM]	Activity [5]
C=C(C)C(O)CCC(=C)[C@@H]1CCC(C)=C[C@H]1c1c(O)cc(C)cc1O (mixture of isomers) [FERRUGINENE C]	inactive	> 20	> 20	> 20	inactive	inactive	> 13.7	Active
C=C(C)C(O)CCC(=C)[C@@H]1CC[C@](C)(O)[C@H]2Oc3cc(C)cc(O)c3[C@@H]12 (some centres not stated) [FERRUGINENE A]	inactive	> 20	> 20	–	inactive	inactive	> 20	inactive
C=C(C/C=C/C(C)(C)O)[C@@H]1CC[C@](C)(O)[C@H]2Oc3cc(C)cc(O)c3[C@@H]12 [FERRUGINENE B]	inactive	> 20	> 20	–	Active	inactive	> 20	inactive
